Assays:
THP1 macrophages = test: In vitro phagocytosis of opsonized nanobeads by THP1 macrophages; format: cell-based, human; conditions: THP1, DMSO solvent
Outline: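 Fluorescent 100-nm streptavidin-coated polystyrene beads, opsonized with antistreptavidin antibody, with or without attached hCD47, given to THP1 cells in vitro. Phagocytosis scored at 45 min. Cultures fixed without permeabilization, and non-ingested beads immunostained with a secondary antibody against the antistreptavidin opsonin. Data as means ± SEM.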

macrophages / phagocytes = test: Circulation of nanobeads in NSG mice; format: in vivo, mouse (NSG); conditions: opsonized nanobeads, i.v.
[1] = Organ localization of nanobeads by whole-body NIRF imaging; format: in vivo, mouse (NSG); conditions: NIRF beads

Cc1ccc2c(c1)C(=O)C1(O)CCN(c3ccccc3)C1=N2 (stereo not shown) [blebbistatin]
inhibition of uptake by 50 µM compound (THP1 macrophages; 50 µM, inhibition of myosin-IIA): inhibited

O=S(=O)(O)c1ccc2cc(N=Nc3cc(S(=O)(=O)O)c4cccnc4c3O)ccc2c1 [NSC-87877]
reversal of hCD47 inhibition of uptake (THP1 macrophages; SHP1 inhibition, hCD47 beads): blocks the inhibition of uptake by hCD47

B1: mCD47: recombinant mouse CD47 (protein, UniProt Q61735 19-303, looked up)
Leukocyte surface antigen CD47: QLLFSNVNSIEFTSCNETVVIPCIVRNVEAQSTEEMFVKWKLNKSYIFIYDGNKNSTTTDQNFTSAKISVSDLINGIASLKMDKRDAMVGNYTCEVTELSREGKTVIELKNRTVSWFSPNEKILIVIFPILAILLFWGKFGILTLKYKSSHTNKRIILLLVAGLVLTVIVVVGAILLIPGEKPVKNASGLGLIVISTGILILLQYNVFMTAFGMTSFTIAILITQVLGYVLALVGLCLCIMACEPVHGPLLISGLGIIALAELLGLVYMKFVASNQRTIQPPRNR
effect on circulation / clearance of nanobeads (macrophages / phagocytes): enhanced persistence in circulation | splenic / organ localization of nanobeads [1]: moderate but suppressed splenic localization

Reference: publication PMC3966479 (Science (New York, N.Y.), 2013)
